# Laboratory results reported in ChEMBL document CHEMBL4028903 (J Med Chem, 2017).
# Activity calls are given as the source filed them. The rule behind the calls is not given here.
# How the values were obtained:
# [1] = Cmax in Sprague-Dawley rat at 0.3 mg/kg, po qd administered via gavage measured on day 11 by LC-MS/MS analysis; type: ADME, organism-based; design: dose 0.3 mg/kg, route oral; conditions: in vivo
# [2] = AUC (0 to 24 hrs) in Sprague-Dawley rat at 0.01 mg/kg, po qd administered via gavage measured on day 1 by LC-MS/MS analysis; type: ADME, organism-based; design: dose 0.01 mg/kg, time < 24 hr, route oral; conditions: in vivo
# [3] = AUC (0 to 24 hrs) in Sprague-Dawley rat at 0.03 mg/kg, po qd administered via gavage measured on day 11 by LC-MS/MS analysis; type: ADME, organism-based; design: time < 24 hr, dose 0.03 mg/kg, route oral; conditions: in vivo
# [4] = AUC (0 to 24 hrs) in Sprague-Dawley rat at 0.003 mg/kg, po qd administered via gavage measured on day 11 by LC-MS/MS analysis; type: ADME, organism-based; design: time < 24 hr, dose 0.003 mg/kg, route oral; conditions: in vivo
# [5] = Drug uptake in Sprague-Dawley rat liver at 1 mg/kg, po qd administered via gavage measured 1 hr post last dose on day 14 by LC-MS/MS analysis; type: ADME, organism-based; conditions: read-out: Drug uptake
# Summary of the method: (§1)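 Drug concentration in liver was quantified from tissue homogenates, so these are total levels. Unbound liver concentration was not determined.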
# [6] = Cmax in Sprague-Dawley rat at 0.1 mg/kg, po qd administered via gavage measured on day 1 by LC-MS/MS analysis; type: ADME, organism-based; design: dose 0.1 mg/kg, route oral; conditions: in vivo
# [7] = Protein binding in rat plasma at 3 mg/kg, iv or 1 mg/kg, po administered via gavage by LC-MS/MS analysis; type: ADME, organism-based; conditions: read-out: PPB
# Rattus norvegicus [8] = assay: In vivo agonist activity at FXR in po dosed Sprague-Dawley rat assessed as downregulation of CYP8B1 mRNA level in liver administered once daily for 14 days measured 7 hrs post last dose on day 14 by qPCR analysis; type: functional
# [9] = Oral bioavailability in rat at 10 mg/kg administered via gavage by LC-MS/MS analysis; type: ADME, organism-based; conditions: in vivo
# Summary of the method: (§2)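 Rats were dosed IV as a solution in 75% PEG300:25% D5W, or orally as a suspension in 0.5% methylcellulose, 0.5% Tween80 and 99% water.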
# [10] = Drug uptake in Sprague-Dawley rat plasma at 1 mg/kg, po qd administered via gavage measured 7 hrs post last dose on day 14 by LC-MS/MS analysis; type: ADME, organism-based
# [11] = Dissociation constant, pKa of compound; type: physicochemical
# [12] = AUC (0 to 24 hrs) in Sprague-Dawley rat at 0.003 mg/kg, po qd administered via gavage measured on day 1 by LC-MS/MS analysis; type: ADME, organism-based; design: time < 24 hr, dose 0.003 mg/kg, route oral; conditions: in vivo
# [13] = AUC (0 to 24 hrs) in Sprague-Dawley rat at 1 mg/kg, po qd administered via gavage measured on day 1 by LC-MS/MS analysis; type: ADME, organism-based; design: dose 1 mg/kg, time < 24 hr, route oral; conditions: in vivo
# [14] = Cmax in Sprague-Dawley rat at 0.003 mg/kg, po qd administered via gavage measured on day 1 by LC-MS/MS analysis; type: ADME, organism-based; design: dose 0.003 mg/kg, route oral; conditions: in vivo
# [15] = Drug uptake in Sprague-Dawley rat plasma at 0.3 mg/kg, po qd administered via gavage measured 1 hr post last dose on day 14 by LC-MS/MS analysis; type: ADME, organism-based
# Mus musculus = assay: Drug metabolism in mouse assessed as taurine conjugated metabolite formation at 5 mg/kg, iv or 10 mg/kg, po administered via gavage by LC-MS/MS analysis; type: ADME, organism-based; conditions: in vivo
# [16] = AUC (0 to 24 hrs) in Sprague-Dawley rat at 3 mg/kg, po qd administered via gavage measured on day 11 by LC-MS/MS analysis; type: ADME, organism-based; design: dose 3 mg/kg, time < 24 hr, route oral; conditions: in vivo
# [17] = Drug uptake in Sprague-Dawley rat liver at 0.03 mg/kg, po qd administered via gavage measured 7 hrs post last dose on day 14 by LC-MS/MS analysis; type: ADME, organism-based; conditions: read-out: Drug uptake; summary of the method: as §1
# Rattus norvegicus [18] = assay: In vivo agonist activity at FXR in Sprague-Dawley rat assessed as induction of FGF15 mRNA level in ileum at 0.01 mg/kg, po qd for 14 days measured 7 hrs post last dose on day 14 by qPCR analysis; type: functional, organism-based
# [19] = Cmax in Sprague-Dawley rat at 3 mg/kg, po qd administered via gavage measured on day 1 by LC-MS/MS analysis; type: ADME, organism-based; design: dose 3 mg/kg, route oral; conditions: in vivo
# [20] = AUC in rat at 10 mg/kg, po administered via gavage by LC-MS/MS analysis; type: ADME, organism-based; conditions: in vivo; summary of the method: as §2
# [21] = AUC (0 to 24 hrs) in Sprague-Dawley rat at 0.1 mg/kg, po qd administered via gavage measured on day 11 by LC-MS/MS analysis; type: ADME, organism-based; design: time < 24 hr, dose 0.1 mg/kg, route oral; conditions: in vivo
# Rattus norvegicus [22] = assay: In vivo agonist activity at FXR in po dosed Sprague-Dawley rat assessed as induction of FGF15 protein level in plasma administered once daily for 14 days measured 7 hrs post last dose on day 14; type: functional, organism-based
# [23] = AUC (0 to 24 hrs) in Sprague-Dawley rat at 3 mg/kg, po qd administered via gavage measured on day 1 by LC-MS/MS analysis; type: ADME, organism-based; design: time < 24 hr, dose 3 mg/kg, route oral; conditions: in vivo
# [24] = Cmax in Sprague-Dawley rat at 0.1 mg/kg, po qd administered via gavage measured on day 11 by LC-MS/MS analysis; type: ADME, organism-based; design: dose 0.1 mg/kg, route oral; conditions: in vivo
# Rattus norvegicus [25] = assay: In vivo agonist activity at FXR in po dosed Sprague-Dawley rat assessed as induction of SHP mRNA level in ileum administered as single dose measured 7 hrs post dose by qPCR analysis; type: functional, organism-based
# [26] = Cmax in Sprague-Dawley rat at 0.003 mg/kg, po qd administered via gavage measured on day 11 by LC-MS/MS analysis; type: ADME, organism-based; design: dose 0.003 mg/kg, route oral; conditions: in vivo
# [27] = Terminal half life in rat at 3 mg/kg, iv by LC-MS/MS analysis; type: ADME, organism-based; conditions: in vivo, read-out: beta t1/2 (converted); summary of the method: as §2
# Rattus norvegicus [28] = assay: Dose normalized AUC (0 to 24 hrs) in Sprague-Dawley rat at 0.3 mg/kg, po qd administered via gavage measured on day 1 by LC-MS/MS analysis; type: ADME, organism-based; conditions: in vivo
# Rattus norvegicus [29] = assay: Dose normalized AUC (0 to 24 hrs) in Sprague-Dawley rat at 0.003 mg/kg, po qd administered via gavage measured on day 11 by LC-MS/MS analysis; type: ADME, organism-based; conditions: in vivo
# [30] = Cmax in Sprague-Dawley rat at 0.03 mg/kg, po qd administered via gavage measured on day 1 by LC-MS/MS analysis; type: ADME, organism-based; design: dose 0.03 mg/kg, route oral; conditions: in vivo
# Rattus norvegicus [31] = assay: In vivo agonist activity at FXR in Sprague-Dawley rat assessed as downregulation of CYP8B1 mRNA level in liver at 0.003 mg/kg, po qd for 14 days measured 7 hrs post last dose on day 14 by qPCR analysis; type: functional, organism-based
# Rattus norvegicus [32] = assay: Drug metabolism in rat assessed as glycine conjugated metabolite formation at 3 mg/kg, iv or 1 mg/kg, po administered via gavage by LC-MS/MS analysis; type: ADME, organism-based; conditions: in vivo
# Rattus norvegicus [33] = assay: In vivo agonist activity at FXR in po dosed Sprague-Dawley rat assessed as induction of FGF15 mRNA level in ileum administered once daily for 14 days measured 7 hrs post last dose on day 14 by qPCR analysis; type: functional
# [34] = Drug uptake in Sprague-Dawley rat plasma at 0.01 mg/kg, po qd administered via gavage measured 7 hrs post last dose on day 14 by LC-MS/MS analysis; type: ADME, organism-based
compound,measurement,setting,value
O=C(O)c1cc(F)c2nc(N3C4CCC3CC(OCc3c(-c5ccccc5OC(F)(F)F)noc3C3CC3)C4)sc2c1 (stereo not given),Cmax,[1],14.8 nM
same,AUC(0-t) at 24 h,[2],0.004 µM·h
same,AUC at 24 h,[3],0.02 µM·h
same,AUC at 24 h,[4],0.002 µM·h
same,concentration at 1 h,[5],159 nM
same,Cmax,[6],4.6 nM
same,fraction unbound,[7],0.001
same,ED50,Rattus norvegicus [8],0.01 mg/kg
same,bioavailability,[9],20%
same,concentration at 7 h,[10],40.5 nM
same,pKa,[11],4
same,AUC(0-t) at 24 h,[12],0.002 µM·h
same,AUC(0-t) at 24 h,[13],0.461 µM·h
same,Cmax,[14],0.15 nM
same,concentration at 1 h,[15],6.84 nM
same,Drug metabolism,Mus musculus,Metabolite_Notdetected
same,AUC at 24 h,[16],1.69 µM·h
same,concentration at 7 h,[17],9.74 nM
same,Activity,Rattus norvegicus [18],Active
same,Cmax,[19],172 nM
same,AUC,[20],6.04 µM·h
same,AUC at 24 h,[21],0.08 µM·h
same,Activity,Rattus norvegicus [22],Dose-dependent effect
same,AUC(0-t) at 24 h,[23],1.34 µM·h
same,Cmax,[24],7.1 nM
same,Activity,Rattus norvegicus [25],Dose-dependent effect
same,Cmax,[26],0.26 nM
same,half-life,[27],3.7 h
same,AUC/dose,Rattus norvegicus [28],390 nM·h
same,AUC/dose,Rattus norvegicus [29],756 nM·h
same,Cmax,[30],1.5 nM
same,Activity,Rattus norvegicus [31],Active
same,Drug metabolism,Rattus norvegicus [32],Metabolite_Notdetected
same,ED50,Rattus norvegicus [33],0.05 mg/kg
same,concentration at 7 h,[34],0.31 nM
